Bioassay records as filed in PubChem BioAssay.
The list is not random: actives were taken first. Their share in the collection is about 1.4%.
PG9 Ab binder – PG9 antibody binding by small molecule | TR-FRET gp120-PG9 antibody binding | inhibition, % at 6.7 µM | 360,000 compounds, 0.43% hits; in the data active means inhibition above about 8.5%
NR2E3 ag-1 – activates human photoreceptor nuclear receptor NR2E3. AID 2300. GST-NR2E3/biotin-RetCOR TR-FRET, 1536-well. 320,000 compounds, 0.12% hits. inhibition of corepressor binding, % at 4.78 µM. Q9Y5X4;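 active means percent inhibition above the cutoff of mean plus 3 SD of all tested compounds, set per screening campaign, cut at about 20% in these data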;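 further: 0% = DMSO wells and 100% = biotin wells as full block of FRET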
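System: GST-tagged NR2E3 plus biotinylated RetCOR corepressor; Buffer or medium: pH 7.5 Tris-based buffer; Probe or stimulus: RetCOR corepressor, biotinylated, 7 nM; Doses: compound at 4.8 µM, single dose; Schedule: 5 h incubation at 4 °C; Technique: time-resolved FRET; Evaluation: percent inhibition of TR-FRET ratio; Replication: one well per compound, singlicate testing.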
NR2E3 ag-2 – human photoreceptor-specific nuclear receptor agonism. Q9Y5X4. 360,000 compounds, 0.35% hits. inhibition of corepressor binding, % at 3.98 µM. CHO-S Gal4-NCOR/VP16-NR2E3 two-hybrid, luciferase. AID 602229;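 active means inhibition above the mean of all tested compounds plus 3 SD, cut at about 70% in these data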;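 further: 0% = DMSO with NR2E3 transfected cells and 100% = cells lacking NR2E3 construct; higher means lower luciferase signal from less NR2E3 corepressor binding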
NR1D1 modulator – modulates human Rev-erb alpha binding to DNA; 370,000 compounds, 0.79% hits; AID 1259318; Rev-erbα–FITC-DNA binding, fluorescence polarization, 90 min; activity, % at 10 µM;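 active means activity above about 14%, limit read from the data; passing the limit was not always enough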;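 further: 0% = DMSO wells with 35 nM protein and 100% = DMSO wells with 750 nM protein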
Target sequence (P20393 whole entry, looked up): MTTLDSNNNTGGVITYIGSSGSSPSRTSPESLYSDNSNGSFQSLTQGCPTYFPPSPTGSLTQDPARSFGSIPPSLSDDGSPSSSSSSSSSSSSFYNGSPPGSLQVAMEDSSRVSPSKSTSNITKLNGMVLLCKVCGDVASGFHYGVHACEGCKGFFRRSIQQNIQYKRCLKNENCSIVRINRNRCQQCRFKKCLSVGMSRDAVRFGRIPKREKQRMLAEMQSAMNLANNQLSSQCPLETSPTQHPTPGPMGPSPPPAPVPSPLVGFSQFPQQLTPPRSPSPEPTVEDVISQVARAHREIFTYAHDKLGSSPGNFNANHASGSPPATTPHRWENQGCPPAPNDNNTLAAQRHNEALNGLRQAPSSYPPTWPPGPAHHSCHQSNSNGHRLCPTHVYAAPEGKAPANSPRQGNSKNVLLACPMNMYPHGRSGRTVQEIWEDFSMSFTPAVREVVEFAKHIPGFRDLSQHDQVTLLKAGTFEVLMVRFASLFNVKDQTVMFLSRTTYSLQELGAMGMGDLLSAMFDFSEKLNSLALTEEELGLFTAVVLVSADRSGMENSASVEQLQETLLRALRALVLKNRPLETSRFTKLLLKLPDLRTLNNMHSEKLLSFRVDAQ
NR2E3 ag conf – confirmation of human NR2E3 agonists; 2,300 compounds, 51% hits; AID 624378; shares compounds with NR2E3 ag-2; CHO-S mammalian two-hybrid NR2E3-NCOR, luciferase luminescence; inhibition, % at 3.98 µM;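 active means average inhibition above a cutoff equal to the mean inhibition of all tested compounds plus one SD, cut at about 70% in these data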;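 further: 0% = DMSO in NR2E3 cells and 100% = DMSO in cells lacking NR2E3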
VP16 counter – counter-screen for NR2E3 agonists: GAL4-VP16 reporter inhibitors; shares compounds with NR2E3 ag-2; CHO-S GAL4-VP16 luciferase reporter, luminescence; inhibition, % at 3.98 µM; 2,300 compounds, 29% hits;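 active means mean inhibition above a cutoff equal to the average over all tested compounds plus one standard deviation, cut at about 70% in these data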;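 further: luciferase from a UAS reporter driven by GAL4-VP16 transactivation; 0% = DMSO with VP16-transfected cells and 100% = DMSO with cells lacking VP16; higher means less reporter light so more repression of VP16 activity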
Numbers without * were called inactive; nt = not tested or not shown.

SMILES	PG9 Ab binder	NR2E3 ag-1	NR2E3 ag-2	NR1D1 modulator	NR2E3 ag conf	VP16 counter
CC1OC(CC(=O)O)CC2=C1C(=O)c1c(O)cccc1C2=O (stereo not drawn)	12.7*	nt	101.3*	-1.9	100.5*	99.3*
Cc1cccc(C)c1OCC(=O)OCC(=O)c1ccc2c(c1)NC(=O)CO2	-0.9	0.9	-3.3	0.1	nt	nt
CCN(CC)c1ccc(C(=C2C=CC(=[N+](CC)CC)C=C2)c2ccc(N(CC)CC)cc2)cc1	-128.2	nt	101.2*	-18.7	99.4*	92.2*
Cc1cccc(-c2cnc3cccnn23)c1	0.9	nt	-41.8	-0.2	nt	nt
COC(=O)c1cccc(Nc2cc(C)nc(-c3ccccc3O)n2)c1	-0.1	-1.4	7.4	12.4	nt	nt
COc1ccc(S(=O)(=O)N2CCCc3nc(-c4ccccc4)ccc32)cc1	0.1	nt	nt	-0.1	nt	nt
O=C(C1=C(O)C(=O)N(CCN2CCOCC2)C1c1ccco1)c1cc2ccccc2o1 (stereo not drawn)	3.6	14.0	-10.0	3.6	nt	nt
COc1ccc(-c2cc3c(=O)n(CC(=O)NCCCN4CCN(Cc5ccccc5)CC4)ncn3n2)cc1	-1.2	3.3	48.1	1.4	4.8	-19.5
O=C(C1CC1)N1CCc2cc(S(=O)(=O)NCCC3=CCCCC3)ccc21	-2.0	-1.4	58.7	6.3	57.5	46.7
CN(Cc1ccccc1)C(=O)Cn1c(=O)oc2cc(S(=O)(=O)NCc3ccccc3)ccc21	0.1	4.7	47.8	-7.8	17.2	41.5
CCCCOc1ncnc2c1[nH]c1ccccc12	-0.9	-1.2	78.8*	-0.2	92.4*	64.0
COc1ccc2[nH]cc(S(=O)(=O)c3ccc(F)cc3)c(=O)c2c1	-0.5	2.2	-16.0	2.2	nt	nt
CN(c1ccccc1)S(=O)(=O)c1ccc(Cl)c(C(=O)Nc2ccncc2)c1	-1.4	-1.6	76.4*	-1.9	69.2	56.4
Cc1cc(C(=O)OCc2nnc(-c3ccccc3)o2)c(C)n1-c1ccccc1	2.0	-6.8	68.2	-0.7	57.5	65.4
CCCCOCCCNc1ncnc2c1[nH]c1ccccc12	-2.7	0.0	87.1*	-4.2	96.2*	81.5*
CC(NC(=O)c1cc(COc2ccc3ncccc3c2)on1)c1ccc(F)cc1 (stereo not drawn)	0.2	1.0	85.5*	1.1	96.4*	88.0*
CC(=O)Nc1sc(C)c(C)c1C(=O)OCC(=O)NC(C)c1ccccc1 (stereo not drawn)	-0.8	nt	9.3	-3.1	nt	nt
Cc1ccc(C)c(S(=O)(=O)Nc2ccccc2C(=O)Nc2cc(C)on2)c1	1.5	-0.5	48.7	1.0	64.7	37.5
O=C(c1cc(COc2ccc3ncccc3c2)on1)N1CCCC1	-1.1	-0.5	83.8*	-5.1	79.8*	60.9
CCCCNC(=O)C[C@@H]1C[C@@]2(C(=O)OCC)CCCC=C2N(Cc2ccccc2)C1=O	-1.1	nt	nt	1.4	nt	nt
Cc1csc2ncnc(NC3CCN(Cc4ccccc4)CC3)c12	-0.8	2.5	80.7*	-3.4	94.8*	85.5*
O=C(Nc1ccc(F)cc1)Nc1cnccn1	0.8	-0.6	1.5	9.1	nt	nt
Cc1cc(OCc2cc(C(=O)N3CCC(Oc4cccnc4)CC3)no2)cc(C)c1Cl	0.1	4.3	93.7*	6.4	93.5*	74.5*
Cc1ccc(S(=O)(=O)N2[C@@H](c3cccc(Cl)c3)C(C(=O)O)=CC[C@H]2c2ccc(C(C)C)cc2)cc1	-1.6	0.8	72.5*	10.6	23.4	26.9
CC12CN3CC(C)(CN(C1)C3c1cc(Br)ccc1O)C2=O (stereo not drawn)	1.3	0.4	-15.3	18.1	nt	nt
SMILES	PG9 Ab binder	NR2E3 ag-1	NR2E3 ag-2	NR1D1 modulator	NR2E3 ag conf	VP16 counter
COc1ccccc1CNS(=O)(=O)c1ccc2c(c1)CC(C)N2C(=O)C1CCC1 (stereo not drawn)	1.0	-0.6	71.8*	-3.4	72.2*	57.7
CC(O)(c1ccc(F)c(F)c1)c1nc(-c2cc3ccccc3o2)cs1 (stereo not drawn)	-2.2	nt	58.4	11.7	61.2	48.4
C=C1C(=O)C23C(O)C1CCC2C12CCCC(C)(COC(C)=O)C1C(O)C3(O)OC2 (stereo not drawn)	1.3	nt	91.2*	6.9	-5.8	-33.9
Cc1cc(C)cc(NS(=O)(=O)c2ccc(-c3cnc(C4CC4)o3)cc2)c1	-2.3	-0.5	52.6	4.5	47.3	33.8
Cc1ccc2nc(-c3cccc(Cl)c3)c(Cc3ccsc3)n2c1	-0.9	nt	nt	3.6	nt	nt
COc1ccc(-c2coc3c(C(=O)NCc4ccc(OC)c(OC)c4)cccc23)c(C)c1	-0.6	nt	91.3*	-6.5	95.1*	82.3*
COc1ccc(NC(=O)Cn2c(=O)n(-c3ccccc3)c(=O)c3oc4ccccc4c32)c(OC)c1	-0.3	3.7	-4.8	12.3	nt	nt
CC[C@@H](C(=O)[C@@H](C)[C@@H](O)[C@H](C)[C@@H]1O[C@@H]([C@@H](CC)C(=O)O)CC[C@@H]1C)[C@H]1OC2(C=C[C@@H](O)[C@]3(CC[C@@](C)([C@H]4CC[C@](O)(CC)[C@H](C)O4)O3)O2)[C@H](C)C[C@@H]1C (stereo partly drawn)	nt	nt	nt	2.8	nt	nt
O=S(=O)(Nc1ccc(S(=O)(=O)Nc2ccccc2)cc1)c1ccccc1	0.1	2.5	-1.8	0.4	nt	nt
O=C(COc1ccccc1O)NNc1ccccc1	-2.4	-0.1	60.6	-0.8	46.7	11.0
CCOC(=O)C1(C)CCCN(C(=O)c2cccc(C(F)(F)F)c2)C1 (stereo not drawn)	1.0	nt	-1.6	2.7	nt	nt
Cc1ccc(OCC(=O)N2N=C(C(F)(F)F)CC2(O)C(C)(C)C)cc1C (stereo not drawn)	0.5	3.1	51.2	0.0	58.9	47.0
CCN(c1ccccc1)S(=O)(=O)c1ccc(C(=O)NC2CCN(Cc3ccccc3)CC2)cc1	nt	nt	57.4	nt	80.3*	60.7
CCCCOc1ncnc2c1[nH]c1ccc(F)cc12	-1.9	-1.7	75.1*	1.6	96.8*	72.8*
COc1ccccc1C(=O)N1CCN(CCNC(=O)C(=O)Nc2ccc(Br)c(C)c2)CC1	-0.9	8.1	49.4	-4.5	39.0	35.7
O=C(Cc1ccccc1)N1CCCC(c2nc(-c3ccc(S(=O)(=O)N4CCCC4)cc3)no2)C1 (stereo not drawn)	-1.1	-1.1	-15.9	1.7	nt	nt
CCOC(=O)CC(=O)CSc1nc(N)c(C#N)c(-c2ccc(Cl)cc2)c1C#N	0.5	6.2	-29.3	13.8	nt	nt
CC(C(=O)N1CCN(c2ccc(Cl)cc2)CC1)c1ncc(C(F)(F)F)cc1Cl (stereo not drawn)	0.1	9.7	80.7*	-2.5	76.0*	51.5
CCN(C)C(=O)Oc1cccc([C@H](C)N(C)C)c1	nt	nt	nt	3.1	nt	nt
CCOc1ccc(N=C2SCC(=O)N2CC)cc1	2.5	1.1	7.4	-4.2	nt	nt
CC(=O)N1c2ccc(S(=O)(=O)N3CCC(C(=O)Nc4ccccn4)CC3)cc2CC1C (stereo not drawn)	0.0	-0.1	5.9	-4.3	nt	nt
O=C(CCCN1C(=O)/C(=C/c2ccccc2Cl)SC1=S)NNC(=O)c1ccncc1	-0.3	4.2	56.0	2.7	-44.8	54.1
